# Source: PubChem BioAssay (several laboratories)
# TAAR1 ag = human TAAR1 agonists, primary screen, Fluo-8 calcium fluorescence, CHO RD-HGA16 cells | hit rate 0.99% among 360,000 | activation, % at 3 µM | vehicle wells 0%, saturating PEA agonist 100% | Trace amine-associated receptor 1 (Homo sapiens), Q96RJ0;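 active means activation above the mean activation of all test compounds in the run plus 3 SD, cut at about 38% in these data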
#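 Repeats: no replicates (n 1) | Material: CHO-derived RD-HGA16 cells with stable Gα16 and human TAAR1 | Technique: Kinetic Fluo-8 calcium fluorescence | Schedule: 17-24 h seeding, 75 min 37 °C dye, 30 min RT | Evaluation: % activation from peak over basal fluorescence ratio, DMSO-to-PEA scaled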
# OX1R antag-1 = antagonists of human orexin 1 receptor (OX1R) | Orexin/Hypocretin receptor type 1 (Homo sapiens), O43613 | OX1R-expressing cells, FRET antagonist read-out | inhibition, % at 6.6 µM | hit rate 1.8% among 330,000 | AID 485270, 2010; in the data active means inhibition mostly above about 38%, no sharp cut-off; inactive means mostly below about 40%;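 further: 0% = agonist challenge alone and 100% = reference antagonist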
# Target sequence (O43613 whole entry, looked up): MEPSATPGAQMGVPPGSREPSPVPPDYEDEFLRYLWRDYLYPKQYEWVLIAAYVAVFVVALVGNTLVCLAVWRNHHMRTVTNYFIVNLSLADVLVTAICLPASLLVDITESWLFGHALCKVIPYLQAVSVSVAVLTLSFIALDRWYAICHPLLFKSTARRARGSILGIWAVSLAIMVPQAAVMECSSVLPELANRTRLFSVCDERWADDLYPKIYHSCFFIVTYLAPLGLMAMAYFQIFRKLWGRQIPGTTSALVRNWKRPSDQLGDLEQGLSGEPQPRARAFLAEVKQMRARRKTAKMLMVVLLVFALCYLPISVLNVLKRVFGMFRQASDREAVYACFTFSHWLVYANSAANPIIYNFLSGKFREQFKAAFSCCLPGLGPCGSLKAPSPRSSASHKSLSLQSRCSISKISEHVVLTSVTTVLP
# CHO parental Ca = ATP-evoked calcium signal inhibitors, parental CHO, primary screen, counter-screen for OX1R antagonist project, cell-based, fluorescence, Fluo-8 calcium dye; parental CHO-K1, ATP-induced calcium, Fluo-8 fluorescence; inhibition, % at 5.6 µM; hit rate 0.63% among 330,000;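 active means inhibition above that plate's mean sample inhibition plus 3 SD, cut at about 26% in these data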;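 further: 0% = ATP-challenged DMSO wells and 100% = DMSO wells without ATP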
#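 material = parental CHO cells | also added = ATP as calcium-mobilizing challenge | dosing = single point at 5.6 µM | detection = intracellular calcium via Fluo-8 no-wash fluorescent dye | read-out = % inhibition | benchmarks = low control ATP plus DMSO, high control DMSO only | repeats = one well per compound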
# TAAR1 antag = human TAAR1 antagonists, primary screen, Fluo-8 calcium fluorescence, CHO RD-HGA16 cells; antagonist; hit rate 1.5% among 360,000; inhibition, % at 3 µM; AID 624466, 2012; Trace amine-associated receptor 1 (Homo sapiens), Q96RJ0;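 active means inhibition above a per-plate cutoff, the mean inhibition of test compounds on that plate plus 3 SD, cut at about 49% in these data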;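 further: 0% = DMSO plus EC80 beta-PEA response and 100% = DMSO alone without agonist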
#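 Test system – hTAAR1-expressing CHO RD-HGA16 cells, Gα16-coupled · Reagent – β-PEA at EC80 concentration, post-compound challenge · Compound dosing – 3 µM, single point · Timing – 140 s kinetic read after compound, 140 s after agonist · Detection – Fluo-8 intracellular calcium dye fluorescence, real-time kinetic reads · Control set – DMSO and EC80 PEA controls · Repeats – n of 1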
# OX1R antag-2 = OX1R (HCRTR1) antagonists, primary screen, fluorescence, CHO/OX1R cells, Fluo-8 calcium, orexin A; Orexin/Hypocretin receptor type 1 (Homo sapiens), O43613; Fluo-8 calcium fluorescence; inhibition, % at 5 µM; hit rate 0.43% among 330,000; AID 434989, 2010;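 active means inhibition above its plate's threshold, mean inhibition of all tested compounds on the plate plus 3 SD, cut at about 37% in these data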;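 further: 0% = orexin A challenge wells and 100% = SB-334867-A antagonist wells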
# NTR1 ag = agonists of human NTR1, primary screen, imaging, U2OS cells, beta-arrestin-GFP, high content | NTR1-U2OS beta-arrestin-GFP spot imaging, agonist mode | hit rate 0.17% among 330,000 | Neurotensin receptor type 1 (Homo sapiens), P30989 | activation, % at 20 µM;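 active means activation at or above 40% of the spot to cytoplasm intensity ratio, with at least 20 cells analyzed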;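 further: 0% = DMSO without peptide and 100% = 100 nM NTR1 peptide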
# TAAR1 ag confirm = human TAAR1 agonists, retest of hits, confirmation, Fluo-8 calcium fluorescence, CHO RD-HGA16 cells. shares compounds with TAAR1 ag. scaled: DMSO 0%, maximal phenethylamine 100%. activation, % at 3 µM. hit rate 82% among 2,400. AID 651783, 2012;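 active means activation above a cutoff set at the run's mean compound activation plus 3 SD, cut at about 39% in these data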
# Ga16 ag counter = nonselective calcium mobilization agonists, CHO-Ga16 cells, counter-screen for hTAAR1 agonist project, cell-based, fluorescence, CHO-Ga16 parental line | shares compounds with TAAR1 ag | Fluo-8 calcium fluorescence; normalized to maximal ATP response, DMSO zero | activation, % at 3 µM | hit rate 50% among 2,400 | AID 651787, 2012;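 active means activation above the run cutoff, the mean activation over all tested wells plus 3 SD, cut at about 12% in these data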;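 further: 0% = DMSO wells and 100% = maximal ATP response on the peak over basal ratio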
# TAAR1 desens = TAAR1 desensitization by agonist hits, confirmation, counter-screen for TAAR1 agonist project, cell-based, fluorescence, tachyphylaxis; shares compounds with TAAR1 ag; CHO RD-HGA16 hTAAR1, Fluo-8 calcium, beta-PEA response inhibition; inhibition, % at 3 µM; hit rate 46% among 2,400; AID 651951, 2012;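 active means inhibition above the run cutoff, the mean inhibition of all test compounds plus 3 SD, cut at about 49% in these data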;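 further: beta-PEA stimulus applied at its EC80; loss of beta-PEA calcium signal after compound pretreatment read as receptor desensitization; 0% = DMSO with beta-PEA at EC80 and 100% = DMSO alone without agonist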
# Ga16 antag count = inhibition of ATP-evoked calcium response in CHO-Ga16 cells, counter-screen for TAAR1 agonist project, cell-based, fluorescence; inhibition, % at 3 µM; hit rate 39% among 2,400; AID 651952, 2012; shares compounds with TAAR1 ag; CHO-Ga16 ATP-induced calcium, Fluo-8 fluorescence;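 active means inhibition above the plate's mean compound inhibition plus 3 SD, computed per plate, cut at about 22% in these data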;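 further: 0% = EC80 ATP with DMSO and 100% = DMSO wells without ATP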
# * marks the source's active call; other numbers are inactive results; x = no result shown. Rows were chosen to be rich in hits. Some 4% of all compounds tested hit in one or more screens of this group.
SMILES,TAAR1 ag,OX1R antag-1,CHO parental Ca,TAAR1 antag,OX1R antag-2,NTR1 ag,TAAR1 ag confirm,Ga16 ag counter,TAAR1 desens,Ga16 antag count
COc1cc(C)c(NC(=O)C(=S)NCCc2ccccc2)cc1C,65.9*,13.0,-13.8,78.9*,-13.6,5.9,91.9*,2.4,85.4*,16.3
Cc1c(C(=O)NCc2ccc(F)cc2)sc(=O)n1Cc1ccccc1F,6.3,x,x,14.4,x,x,x,x,x,x
c1ccc(-c2ccccc2C2Cc3nnccc3CN2)cc1 (stereo unspecified),2.4,x,x,-31.3,x,x,x,x,x,x
COc1ccc(C(=O)CC(=O)C(=O)Nc2ccccc2C(F)(F)F)cc1,93.8*,-7.5,-20.1,73.3*,-9.7,2.5,132.2*,119.9*,86.7*,76.6*
CC1CCCC/C1=N\NC(=S)NCCc1ccccc1 (stereo unspecified),56.5*,-0.2,-4.0,-17.2,-38.0,1.8,44.6*,-0.1,4.4,0.7
CC(C)(O)C#Cc1cccc(-c2nc(C(=O)NCCCN3CCOCC3)cc3c2[C@H](CCO)N(S(=O)C(C)(C)C)C3)c1 (stereo partly specified),0.8,x,x,-5.7,x,x,x,x,x,x
CCN1CCN(c2cc(SC(C)C)nc(-c3ccc(OC)cc3)n2)CC1,46.0*,x,x,-16.9,x,x,74.2*,19.1*,29.3,4.7
NNC(=O)c1ccc(COc2ccc3ccccc3c2)cc1,72.0*,-10.8,-4.3,-12.2,-2.4,2.0,92.9*,50.9*,48.8*,22.6*
CCOc1cccc(CNCCO)c1OCc1ccc(Cl)cc1Cl,19.5,17.6,-14.3,4.1,-24.2,0.9,x,x,x,x
Cc1cc(/C=C2\SC(=O)NC2=O)c(C)n1-c1ccc(N2CCOCC2)cc1,59.5*,16.1,-13.1,22.1,-26.8,0.8,70.2*,33.9*,31.4,24.4*
COc1ccc(CNn2c(C)nc3ccccc3c2=O)cc1,5.5,17.6,-18.8,27.5,6.5,-0.9,x,x,x,x
O=S1(=O)N[C@H](Cc2ccccc2)COc2cccc(NCCO)c21,0.5,x,x,11.5,x,x,x,x,x,x
O=c1oc2ccccc2c(NCCc2ccccc2)c1[N+](=O)[O-],63.4*,34.5,-6.3,17.5,-15.0,0.2,70.5*,9.5,12.9,6.4
O=C(NCc1ccco1)c1ccc(Cl)c(S(=O)(=O)N2CCCC2)c1,-0.4,3.6,-11.0,-3.5,-8.8,-2.0,x,x,x,x
Cc1cc(NC(=O)C(C)SCC(=O)OCc2c(Cl)cccc2Cl)no1 (stereo unspecified),7.6,42.1,-12.8,-4.6,-13.9,0.3,x,x,x,x
COc1ccccc1CNC(=O)COC(=O)/C=C/c1ccc(OC(F)F)c(OC)c1,92.2*,28.1,4.3,78.3*,-13.9,2.4,47.0*,22.8*,56.9*,23.0*
N=c1c2c(-c3ccccc3)c(-c3ccccc3)n(Cc3ccco3)c2ncn1Cc1ccco1,86.2*,20.2,31.3,46.2,37.1,42.5*,90.8*,54.2*,75.1*,37.3*
